ChEMBL document CHEMBL1153229, “The first synthetic agonists of FFA2: Discovery and SAR of phenylacetamides as allosteric modulators” (Bioorg Med Chem Lett, 2010)

What was measured:
[1] = molecular target: T1, Free fatty acid receptor 2 (Homo sapiens, UniProt O15552); test: Agonist activity at human FFA2 receptor expressed in CHO cells assessed as inhibition of forskolin-induced cAMP production; assay type: functional, cell-based
T1 sequence (O15552 whole entry): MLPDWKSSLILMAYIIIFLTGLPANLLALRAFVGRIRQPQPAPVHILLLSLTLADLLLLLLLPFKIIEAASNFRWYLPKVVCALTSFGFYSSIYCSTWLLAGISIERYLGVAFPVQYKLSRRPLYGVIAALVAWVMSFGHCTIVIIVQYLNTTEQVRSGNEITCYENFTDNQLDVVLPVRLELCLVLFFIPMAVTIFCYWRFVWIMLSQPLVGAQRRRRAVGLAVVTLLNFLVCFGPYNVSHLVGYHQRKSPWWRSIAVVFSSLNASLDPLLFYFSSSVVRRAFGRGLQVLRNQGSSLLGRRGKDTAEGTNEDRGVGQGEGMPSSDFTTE
Method in brief: (§1)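 Suspended cells, 10,000 per well, in Hank's balanced salt solution with 25 mM HEPES and 0.01% (w/v) BSA. Stimulated with forskolin (5 μM final) plus serially diluted test ligands, room temperature for 30 min. Antibody and lysis reagents then added, followed by overnight dark incubation with detection solution. Luminescence read (RLU). Efficacy expressed relative to acetate. Means of four experiments.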

[2] = molecular target: T2, Free fatty acid receptor 2 (Homo sapiens) (UniProt O15552); test: Agonist activity at human FFA2 receptor expressed in CHO cells assessed as inhibition of forskolin-induced cAMP production relative to acetate; assay type: functional, cell-based; method in brief: as §1
T2 sequence (whole entry): T1 sequence (O15552 whole entry)

For CC(C)[C@H](C(=O)N(C)c1nccs1)c1ccc(Cl)cc1, the IC50 [1] was 84 µM and the Efficacy [2] was 37%.

For CC(C)[C@H](C(=O)NCc1ccccc1)c1ccc(Cl)cc1, the IC50 [1] was > 100 µM and the Efficacy [2] was < 30%.

For CC[C@H](C(=O)Nc1nccs1)c1ccc(Cl)cc1, the IC50 [1] was 5 µM and the Efficacy [2] was 105%.

Work on CC(C)[C@H](C(=O)NC1=NCCS1)c1ccc(Cl)cc1 yielded an IC50 [1] of 2.1 µM and an Efficacy [2] of 109%.

With O=C(Nc1nccs1)C(c1ccc(Cl)cc1)c1ccc(Cl)cc1 the IC50 [1] was > 100 µM and the Efficacy [2] was < 30%.

In the case of CC(C)C(C(=O)O)c1ccc(Cl)cc1 (racemic), the IC50 [1] is reported as > 100 µM and the Efficacy [2] is reported as < 30%.

CC(C)[C@H](C(=O)Nc1ncns1)c1ccc(Cl)cc1 was tested, and the IC50 [1] was 2 µM and the Efficacy [2] was 99%.

In the case of CC(C)[C@H](NC(=O)c1nccs1)c1ccc(Cl)cc1, the IC50 [1] is reported as > 100 µM and the Efficacy [2] is reported as < 30%.

With Cc1csc(NC(=O)[C@H](c2ccc(Cl)cc2)C(C)C)n1 the IC50 [1] was 1.4 µM and the Efficacy [2] was 87%.

CC(C)(C)[C@H](C(=O)Nc1ncc(S(C)(=O)=O)s1)c1ccc(Cl)cc1 was tested, and the IC50 [1] was 3.4 µM and the Efficacy [2] was 107%.

With CC(C)C(C(=O)Nc1cccnc1)c1ccc(Cl)cc1 (racemic) the IC50 [1] was 49 µM and the Efficacy [2] was 73%.

In the case of O=C(Nc1ncc(F)s1)C1(c2ccc(Cl)cc2)CC1, the IC50 [1] is reported as > 100 µM and the Efficacy [2] is reported as < 30%.

For CC(C)[C@H](C(=O)Nc1nc2cc(Cl)ccc2o1)c1ccc(Cl)cc1, the IC50 [1] was 4.3 µM and the Efficacy [2] was 88%.

COCC[C@H](C(=O)Nc1nccs1)c1ccc(Cl)cc1 showed an IC50 [1] of 170 µM and an Efficacy [2] of 53%.

In the case of CS(=O)(=O)c1ccc([C@@H](C(=O)Nc2ncc(F)s2)C2CC2)cc1, the IC50 [1] is reported as > 100 µM and the Efficacy [2] is reported as < 30%.

For CC(C)[C@H](C(=O)Nc1cccc(F)n1)c1ccc(Cl)cc1, the IC50 [1] was 1.1 µM and the Efficacy [2] was 84%.

Molecule CC(C)[C@H](C(=O)Nc1ccccn1)c1ccc(Cl)cc1 has an IC50 [1] of 1.4 µM and an Efficacy [2] of 92%.

With CC(C)[C@H](NS(=O)(=O)c1nccs1)c1ccc(Cl)cc1 the IC50 [1] was > 100 µM and the Efficacy [2] was < 30%.

Molecule CC(C)[C@H](C(=O)Nc1ncc(C(N)=O)s1)c1ccc(Cl)cc1 has an IC50 [1] of 71 µM and an Efficacy [2] of 59%.

Work on CC(C)[C@H](C(=O)Nc1nc(C(F)(F)F)cs1)c1ccc(Cl)cc1 yielded an IC50 [1] of 17 µM and an Efficacy [2] of 123%.

Molecule CC(C)[C@H](C(=O)Nc1ncc[nH]1)c1ccc(Cl)cc1 has an IC50 [1] of 20 µM and an Efficacy [2] of 55%.

Molecule CC(C)[C@H](C(=O)Nc1ncco1)c1ccc(Cl)cc1 has an IC50 [1] of 25 µM and an Efficacy [2] of 92%.

CC(C)[C@H](C(=O)Nc1cnns1)c1ccc(Cl)cc1 was tested, and the IC50 [1] was 57 µM and the Efficacy [2] was 48%.

In the case of CC(C)(C)[C@H](C(=O)Nc1ncc(N2CCS(=O)(=O)CC2)s1)c1ccc(Cl)cc1, the IC50 [1] is reported as 2.4 µM and the Efficacy [2] is reported as 118%.

In the case of CC(C)[C@H](C(=O)Nc1ccc(F)cn1)c1ccc(Cl)cc1, the IC50 [1] is reported as 1.3 µM and the Efficacy [2] is reported as 93%.

In the case of CC(C)[C@H](C(=O)Nc1ccn[nH]1)c1ccc(Cl)cc1, the IC50 [1] is reported as > 100 µM.

In the case of CC(C)C(C(N)=O)c1ccc(Cl)cc1 (racemic), the IC50 [1] is reported as > 100 µM and the Efficacy [2] is reported as < 30%.

O=C(Nc1ncc(F)s1)[C@H](c1ccnc(Cl)c1)C1CC1 was tested, and the IC50 [1] was 16 µM and the Efficacy [2] was 120%.

CSc1cnc(NC(=O)[C@H](c2ccc(Cl)cc2)C(C)(C)C)s1 was tested, and the IC50 [1] was 0.5 µM and the Efficacy [2] was 109%.

In the case of CC(C)C(C(=O)Nc1nc2ccccc2s1)c1ccc(Cl)cc1 (racemic), the IC50 [1] is reported as 3 µM and the Efficacy [2] is reported as 91%.

For O=C(Cc1ccc(Cl)cc1)Nc1nccs1, the IC50 [1] was > 100 µM and the Efficacy [2] was < 30%.

For CO/C(=N\c1nccs1)[C@H](c1ccc(Cl)cc1)C(C)C, the IC50 [1] was > 100 µM and the Efficacy [2] was < 30%.

CC(C)[C@H](C(=O)Nc1ccncc1)c1ccc(Cl)cc1 gave an IC50 [1] of 56 µM and an Efficacy [2] of 40%.

CC(C)[C@H](C(=O)Nc1ccon1)c1ccc(Cl)cc1 (racemic) gave an IC50 [1] of 36 µM and an Efficacy [2] of 90%.

In the case of CC(C)C(c1ccc(Cl)cc1)S(=O)(=O)Nc1nccs1 (racemic), the IC50 [1] is reported as > 100 µM and the Efficacy [2] is reported as < 30%.

In the case of CC(C)[C@H](C(=O)Nc1cc[nH]n1)c1ccc(Cl)cc1, the Efficacy [2] is reported as < 30%.

CCC(=O)O was tested, and the Efficacy [2] was 100%.
